Measured values of several laboratories.
RPS6KA1: Ribosomal protein S6 kinase alpha-1 (RPS6KA1, Homo sapiens, UniProt Q15418)
RPS6KA1 C-terminal kinase domain: Ribosomal protein S6 kinase alpha-1, C-terminal kinase domain (RPS6KA1, Homo sapiens, UniProt Q15418)
RPS6KA1 N-terminal kinase domain: Ribosomal protein S6 kinase alpha-1, N-terminal kinase domain (RPS6KA1, Homo sapiens, UniProt Q15418)

SMILES | target | effect on | action | method | tested at | measurement | result
Cc1sc(C(=O)NC2COC2)cc1-n1cc(NC(=O)Nc2c(F)cccc2Cl)cn1 | RPS6KA1 | enzyme activity | inhibitor | – | 10 µM | remaining activity | 93.2%
CN1CC(Oc2cnc(C#N)cc2-c2ccn3nc(NC(=O)C4CC4)cc3c2)C1 | RPS6KA1 | enzyme activity | inhibitor | – | 1 µM | inhibition | 31%
Cn1cncc1C1=CN(c2ncnc3[nH]cnc23)CCS1 | RPS6KA1 | enzyme activity | inhibitor | radiometric | 2 µM | inhibition | 82%
Cc1ccc(C(=O)Nc2ccc(CN3CCN(C)CC3)c(C(F)(F)F)c2)cc1C#Cc1cnc2cccnn12 | RPS6KA1 | enzyme activity | inhibitor | – | 23.5 nM | remaining activity | 80%
O=C1NC(c2ccccn2)Sc2ccccc21 (centres unmarked) | RPS6KA1 C-terminal kinase domain | cell-free assay | – | competition with immobilised ligand | 1 µM | remaining binding | 100%
COc1cc(Nc2cnc(C#N)c(O[C@H](C)CN(C)C)n2)ncc1-c1cnn(C)c1 | RPS6KA1 | enzyme activity | inhibitor | radiometric | 1 µM | remaining activity | 4%
CC(C)(O)[C@H]1CC[C@H](Nc2ccc3ncc(-c4cccc(C(F)(F)F)c4)n3n2)CC1 | RPS6KA1 | enzyme activity | inhibitor | – | 1 µM | remaining activity | 72%
Cc1cc(C)c(-n2ccn3nc(-c4cccnc4)cc23)cc1NC(=O)c1cc(C#N)cc(S(F)(F)(F)(F)F)c1 | RPS6KA1 N-terminal kinase domain | cell-free assay | – | competition with immobilised ligand | 0.1 µM | remaining binding | 97%
Cn1c(=O)n(-c2ccc(C(C)(C)C#N)cc2)c2c3cc(-c4cnc5ccccc5c4)ccc3ncc21 | RPS6KA1 | enzyme activity | inhibitor | – | 10 µM | remaining activity | 97%
c1cnn2ncc(-c3ccnc(N4CCC45COC5)n3)c2c1 | RPS6KA1 N-terminal kinase domain | binding | – | competition with immobilised ligand | 1 µM | remaining binding | 90%
Cc1nccc(COC(=O)N2C[C@@H]3[C@@H](CNC(=O)c4ccc5[nH]nnc5c4)[C@@H]3C2)n1 | RPS6KA1 C-terminal kinase domain | cell-free assay | – | competition with immobilised ligand | 1 µM | remaining binding | 96%
CC(C)(C)C(=O)c1sc(NC2CCCCC2)nc1N | RPS6KA1 | enzyme activity | inhibitor | – | 10 µM | remaining activity | 89%
N[C@@H]1CCN(c2nccc(-c3cnn4ncccc34)n2)C1 | RPS6KA1 C-terminal kinase domain | binding | – | competition with immobilised ligand | 1 µM | remaining binding | 100%
CCC(=N\O)/C(C)=C/c1ccc(F)cc1 | RPS6KA1 C-terminal kinase domain | cell-free assay | – | competition with immobilised ligand | 1 µM | remaining binding | 100%
O=C1Nc2ccc(Cl)cc2C1=Cc1cc(Cl)c(O)c(Cl)c1 | RPS6KA1 | cell-free assay | – | – | 0.5 µM | remaining signal | 48.4%
CNC(=O)c1cc(Oc2ccc(NC(=O)Nc3ccc(Cl)c(C(F)(F)F)c3)cc2)ccn1 | RPS6KA1 | enzyme activity | inhibitor | – | 0.3 µM | inhibition | 5%
CC1CCCN1c1nccc(-c2cnn3ncccc23)n1 (centres unmarked) | RPS6KA1 C-terminal kinase domain | binding | – | competition with immobilised ligand | 1 µM | remaining binding | 77%
O=C(N[C@H]1CCCCC/C=C\C2C[C@@]2(C(=O)O)NC(=O)[C@@H]2C[C@@H](Oc3ccncc3)CN2C1=O)OC1CCCC1 (some centres unmarked) | RPS6KA1 N-terminal kinase domain | binding | – | competition with immobilised ligand | 1 µM | remaining binding | 100%
CCCCNc1ncc2c(-c3ccc(F)cc3)nn(C[C@H]3CC[C@H](N)CC3)c2n1 | RPS6KA1 C-terminal kinase domain | target engagement in cells | inhibitor | chemoproteomics | 20 mM | inhibition | 63.4%
N#CCCc1ccc2c(c1)-c1[nH]c3ccc([N+](=O)[O-])cc3c1CC(=O)N2 | RPS6KA1 | cell-free assay | – | – | 0.5 µM | remaining signal | 59.9%
CC(C)(C)c1nc2c(s1)c1nc(N)ncc1c1ccc(NS(=O)(=O)c3c(F)cccc3F)c(F)c12 | RPS6KA1 | enzyme activity | inhibitor | radiometric | 1 µM | remaining activity | 107%
CCCCN(CCCC)C(=O)CN1C[C@H](c2cc(OC)c3c(c2)OCO3)[C@@H](C(=O)O)[C@@H]1CC(C)(C)CCC | RPS6KA1 N-terminal kinase domain | cell-free assay | – | competition with immobilised ligand | 1 µM | remaining binding | 97.7%
COc1cc2ncnc(Nc3ccc(F)c(Cl)c3)c2cc1OCCCN1CCOCC1 | RPS6KA1 | cell-free assay | – | – | 0.5 µM | remaining signal | 97.3%
